KCNK3 block = human KCNK3 channel inhibitors, primary screen, CHO cells, FluxOR thallium flux, B-score. B-score at 10 µM. Potassium channel subfamily K member 3 (Homo sapiens), O14649. hit rate 0.84% among 340,000. FluxOR fluorescence; active compounds read low. AID 602410, 2012;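 active = B-score under library mean minus 4 SD, starting fluorescence ratio at most library mean plus 5 SD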;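 note: more negative B-score means stronger inhibition of thallium flux through KCNK3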
KCNK9 block = KCNK9 potassium channel inhibitors, primary screen, HEK293 cells, thallium flux; Potassium channel subfamily K member 9 (Homo sapiens), Q9NPC2; FluxOR thallium flux fluorescence; active compounds read low; B-score at 10 µM; hit rate 1.2% among 310,000; AID 488922, 2010;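 active = ratio B-score over 3 SD below the library mean, with starting fluorescence within 5 SD of its mean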;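 note: negative B-score means less thallium flux so channel inhibition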
KCNQ1 block = inhibitors of human KCNQ1 channel, primary screen, cell-based, thallium flux, high-throughput | B-score at 10 µM | Potassium voltage-gated channel subfamily KQT member 1 (Homo sapiens), P51787 | AID 2642, 2010 | CHO-K1 KCNQ1, FluxOR thallium flux fluorescence; active compounds read high | hit rate 1.3% among 310,000;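 active = compounds whose thallium flux B-score, printed positive for inhibition, exceeds three library SD while starting fluorescence stays within three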;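 note: channel opened by potassium depolarization with thallium stimulus after 20 min compound exposure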
KCC2 mod = KCC2 cotransporter modulators, thallium flux, primary screen, cell-based, HEK293 KCC2, FluoZin-2 fluorescence, MLSMR; Solute carrier family 12 member 5 (Homo sapiens), Q9H2X9; KCC2 cells, thallium flux FluoZin-2 fluorescence; hit rate 2.2% among 190,000; B-score of Tl+ flux slope (higher = more flux/activation; lower = inhibition) at 10 µM;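 active = thallium flux slope and its plate-corrected score both differing from the plate sample mean at a set confidence after two filtering rounds, in either direction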;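 note: slope of fluorescence scaled to starting intensity during 10 to 20 s after thallium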
Target sequence (Q9H2X9 whole entry, looked up): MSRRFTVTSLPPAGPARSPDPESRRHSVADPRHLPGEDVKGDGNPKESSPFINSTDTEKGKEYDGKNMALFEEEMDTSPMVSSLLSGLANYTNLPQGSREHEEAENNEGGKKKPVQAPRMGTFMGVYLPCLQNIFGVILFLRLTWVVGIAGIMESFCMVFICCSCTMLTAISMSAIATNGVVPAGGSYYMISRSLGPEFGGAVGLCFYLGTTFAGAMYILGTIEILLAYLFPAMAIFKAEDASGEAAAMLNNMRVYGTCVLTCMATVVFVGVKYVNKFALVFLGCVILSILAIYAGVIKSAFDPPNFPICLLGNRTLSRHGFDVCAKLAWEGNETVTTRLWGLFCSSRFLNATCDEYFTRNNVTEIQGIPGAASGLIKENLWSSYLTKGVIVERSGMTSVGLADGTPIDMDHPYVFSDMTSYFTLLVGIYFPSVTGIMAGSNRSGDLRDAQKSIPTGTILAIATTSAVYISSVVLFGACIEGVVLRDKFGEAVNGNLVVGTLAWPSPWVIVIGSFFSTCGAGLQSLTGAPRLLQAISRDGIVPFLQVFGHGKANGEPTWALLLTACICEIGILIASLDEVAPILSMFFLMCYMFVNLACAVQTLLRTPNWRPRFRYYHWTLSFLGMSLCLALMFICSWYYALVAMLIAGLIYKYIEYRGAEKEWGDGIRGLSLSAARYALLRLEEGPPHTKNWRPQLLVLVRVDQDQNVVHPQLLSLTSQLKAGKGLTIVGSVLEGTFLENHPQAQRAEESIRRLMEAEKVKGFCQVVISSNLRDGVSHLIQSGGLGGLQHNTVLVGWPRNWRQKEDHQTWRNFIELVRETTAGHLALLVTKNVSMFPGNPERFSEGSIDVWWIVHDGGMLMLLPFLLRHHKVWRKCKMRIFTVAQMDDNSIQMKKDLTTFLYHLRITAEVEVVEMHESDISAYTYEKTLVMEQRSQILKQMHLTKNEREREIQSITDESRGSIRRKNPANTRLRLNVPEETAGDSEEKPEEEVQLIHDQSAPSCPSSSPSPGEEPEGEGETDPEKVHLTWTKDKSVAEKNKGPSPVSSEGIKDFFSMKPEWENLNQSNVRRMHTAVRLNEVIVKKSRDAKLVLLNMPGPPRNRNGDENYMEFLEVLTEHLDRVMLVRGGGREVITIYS
KCNQ1 act = potentiators or activators of KCNQ1 channel, primary screen, cell-based, thallium flux, high-throughput; B-score at 10 µM; Potassium voltage-gated channel subfamily KQT member 1 (Homo sapiens), P51787; CHO-K1 KCNQ1, thallium flux FluxOR fluorescence; active compounds read high; hit rate 0.35% among 310,000;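 active = fluorescence ratio B-score, a plate-corrected score, at least three library SD, with initial intensity B-score within 5 SD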
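System: CHO-K1 cells stably expressing KCNQ1 / Medium: assay buffer for compound exposure, DMSO matched across wells / Reagent: thallium- and potassium-containing depolarizing buffer / Compound: one concentration, matched DMSO / Incubation: 20 min compound pretreatment at room temperature / Measured by: kinetic FluxOR fluorescence, 10 s baseline plus 110 s post-stimulus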
hERG rescue = hERG rescue from dofetilide block, primary screen, cell-based, CHO-hERG, FluxOR thallium flux, dofetilide IC70; Voltage-gated inwardly rectifying potassium channel KCNH2 (Homo sapiens), Q12809; dofetilide IC70 present; activation (rescue from dofetilide block), less the hit threshold, % at 10 µM; hit rate 0.51% among 310,000; AID 1511, 2009;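 active = activation above the mean of controls blocked by dofetilide plus 5 SD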;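 note: thallium influx through hERG after potassium depolarization seen as dye fluorescence rise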
KCC2 sec1 = KCC2 modulators in sodium-free buffer, confirmation, cell-based, HEK293 KCC2, thallium flux, secondary assay. hit rate 15% among 3,700. normalised thallium flux (F/F0 slope) at 10 µM. shares compounds with KCC2 mod. FluoZin2 fluorescence; active compounds read high. AID 1713, 2009;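 active = thallium flux slope above the same plate's solvent-only control mean plus 3 SD; inconclusive = the two replicate wells disagree; inactive = no significant difference from solvent-only control wells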
KCC2 bumet counter = thallium flux persisting under bumetanide in KCC2 cells, confirmation, counter-screen for KCC2 modulator project, cell-based, HEK293 KCC2, FluoZin2, secondary assay 3. shares compounds with KCC2 mod. HEK293-KCC2 + bumetanide/ouabain; active compounds read high. normalized thallium flux at 10 µM. hit rate 49% among 3,700. AID 1714, 2009;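 active = thallium entry rate above the same plate's blocked-transporter control wells by more than 3 SD; inconclusive = the two repeat wells disagree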;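 note: raw slope of fluorescence over initial fluorescence between 10 and 20 s after thallium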
KCC2 sec2 = KCC2 modulators without ouabain present, confirmation, cell-based, HEK293 KCC2, thallium flux, FluoZin2, secondary assay 2; shares compounds with KCC2 mod; thallium flux FluoZin2 fluorescence; actives lie on both sides; F/F0 rise rate, 10–20 s post-thallium; normalized thallium flux at 10 µM; hit rate 23% among 3,700;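 active = thallium flux slope more than 3 SD above or below the plate's solvent-only control mean, mostly below; inconclusive = the two repeat wells disagreed; inactive = no significant shift from solvent-only controls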
HEK293 Tl flux = thallium flux modulation in parental HEK cells, confirmation, counter-screen for KCC2 modulator project, cell-based, counterscreen 1; thallium flux rate (normalised fluorescence) at 10 µM; HEK293 parental cells, thallium flux FluoZin2, ouabain; baseline-ratio fluorescence slope, 10–20 s after thallium; hit rate 46% among 3,700; shares compounds with KCC2 mod; AID 1716, 2009;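 active = thallium flux rate significantly above the same plate's solvent-only control wells, beyond their mean plus 3 SD; inconclusive = the two replicate wells gave conflicting results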
KCC2 retest ouab = KCC2 inhibitors and activators, ouabain retest, confirmation, HEK-KCC2 cells; hit rate 48% among 3,700; HEK293-KCC2, thallium flux FluoZin2 fluorescence; bidirectional: low = inhibitor, high = activator; raw Tl+ flux slope (below DMSO = inhibition, above = activation) at 10 µM; shares compounds with KCC2 mod;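 active = thallium flux slope beyond 3 SD from same-plate DMSO control mean in most replicates, usually higher, sometimes lower; inconclusive = repeat tests gave conflicting results; inactive = no significant difference from controls in most replicates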;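 note: slope of initial-normalized fluorescence between seconds 10 and 20 after thallium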
HEK counter2 = native HEK Tl+ uptake effects, second counter-screen – HEK cells, counterscreen 2, counter-screen for KCC2 modulator project, confirmation | shares compounds with KCC2 mod | HEK293 parental, thallium flux FluoZin-2 fluorescence slope | thallium flux slope at 10 µM | hit rate 33% among 3,700 | AID 1718, 2009;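 active = thallium flux slope above the same plate's solvent-control mean plus 3 SD in both duplicate wells; inconclusive = duplicate wells that disagreed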;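 note: run without ouabain in cells lacking the KCC2 cotransporter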
Each line names hits and unclear results; the compound was inactive in the other large screens (follow-up assays come after a bar, where shown). Rows were chosen to be rich in hits. Some 4.1% of all compounds tested hit in one or more screens of this group.

O=C1CCC(=O)N1c1ccc(NC2CCN(Cc3ccccc3)CC2)c([N+](=O)[O-])c1	KCC2 mod -5.91 | KCC2 sec1 inactive | KCC2 bumet counter inactive | KCC2 sec2 0.0245 | HEK293 Tl flux inconclusive | KCC2 retest ouab inactive | HEK counter2 inactive
Cc1ccc2nc(SCC(=O)N3CCOCC3)[nH]c2c1	none
COc1ccccc1N1CCN(S(=O)(=O)CCNC(=O)c2ccc(Br)o2)CC1	none (no result: KCC2 mod)
CCOC(=O)C1=CNS(=O)(=O)NC1c1ccc(Br)cc1F (stereo not given)	none (no result: KCNK9 block, KCNQ1 block, KCC2 mod, KCNQ1 act, hERG rescue)
CS(=O)(=O)C1=NSC2=NC(=O)/C(=C\c3cccn3-c3ccccc3Cl)C(=N)N21	KCNQ1 block 10, KCC2 mod -5.14 | KCC2 sec1 inactive | KCC2 bumet counter inactive | KCC2 sec2 0.0228 | HEK293 Tl flux 0.00529 | KCC2 retest ouab 0.0136 | HEK counter2 inconclusive
CCCCn1c2c(c(=N)c3ccccc31)CCC2	none
Cc1ccc2sc(N(CCCN(C)C)C(=O)CN3C(=O)c4ccccc4C3=O)nc2c1C	none
CC1=NN(c2nc(-c3ccccc3)cs2)C(=O)C1N=Nc1ccccc1 (stereo not given)	KCC2 mod 6.6 | KCC2 sec1 inactive | KCC2 bumet counter 0.0505 | KCC2 sec2 inactive | HEK293 Tl flux 0.0146 | KCC2 retest ouab inconclusive | HEK counter2 inactive
COc1ccc(C(=O)NC2CCCCC2)cc1S(=O)(=O)N1CCCC1	KCC2 mod 7.5 | KCC2 sec1 inactive | KCC2 bumet counter inconclusive | KCC2 sec2 inactive | HEK293 Tl flux inactive | KCC2 retest ouab inactive | HEK counter2 inactive
CCc1nnc(NC(=O)c2ccc(S(=O)(=O)N(CC(C)C)CC(C)C)cc2)o1	KCC2 mod 5.1 (no result: KCNK9 block, KCNQ1 block, KCNQ1 act, hERG rescue) | KCC2 sec1 0.012 | KCC2 bumet counter 0.019 | KCC2 sec2 inactive | HEK293 Tl flux 0.01 | KCC2 retest ouab 0.022 | HEK counter2 inactive
CC1=NN(C(=O)c2ccc(Br)cc2)C(O)(C(F)(F)OC(F)(F)F)C1 (stereo not given)	KCC2 mod 6.1 | KCC2 sec1 inactive | KCC2 bumet counter 0.0099 | KCC2 sec2 inactive | HEK293 Tl flux 0.0088 | KCC2 retest ouab 0.029 | HEK counter2 inconclusive
CCS(=O)(=O)N1CCN=C1SCc1ccc(F)cc1	none (no result: KCC2 mod)
CCCn1c(=S)[nH]c2cc(OC)c(OC)cc2c1=O	KCC2 mod 11 | KCC2 sec1 0.013 | KCC2 bumet counter 0.022 | KCC2 sec2 inactive | HEK293 Tl flux inconclusive | KCC2 retest ouab inconclusive | HEK counter2 inconclusive
